This is an account of results in the M2OR odorant receptor database.

The target in this experiment is T1, OR52D1 (Homo sapiens) (UniProt Q9H346).
T1 sequence (whole entry): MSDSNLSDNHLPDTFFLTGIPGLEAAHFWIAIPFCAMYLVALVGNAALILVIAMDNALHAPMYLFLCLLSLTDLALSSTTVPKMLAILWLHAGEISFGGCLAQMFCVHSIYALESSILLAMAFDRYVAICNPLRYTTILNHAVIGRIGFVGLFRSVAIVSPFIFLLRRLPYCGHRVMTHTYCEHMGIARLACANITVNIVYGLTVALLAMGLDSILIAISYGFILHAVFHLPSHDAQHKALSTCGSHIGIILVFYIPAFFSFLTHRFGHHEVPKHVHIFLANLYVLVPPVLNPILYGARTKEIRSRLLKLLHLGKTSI
As to conditions: stereoisomer not certain. The procedure, abridged: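 Values were gathered from published papers (main text and supplementary material), with extra details requested from the original authors when needed, and checked for typos and inconsistencies. Each receptor–molecule pair is called responsive (active) if the original authors judged the measured signal statistically different from baseline, and non-responsive (inactive) otherwise. Assay methods varied by source, often transient mammalian cell-line luciferase assays. Recorded details include cell line, G-protein, co-transfected protein and tags.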
In the case of `CCCCCC(=O)OC`, the “odorant receptor agonist call” value is “inactive”.

Regarding `CCCCCCCCCC(=O)OCC`, the “odorant receptor agonist call” value was “inactive”.

With `CC(=O)C=CC1=C(C)CCCC1(C)C`, the “odorant receptor agonist call” value was “active”.

For `CCCCCCC(=O)OC`, the “odorant receptor agonist call” value is “active”.

Consider `CCCCCCCCCCCCO`, for which the “odorant receptor agonist call” value is “inactive”.

Consider `CCCCCCCO`, for which the “odorant receptor agonist call” value was “inactive”.

Take `CCCCCC(O)CC` (configuration not stated): the “odorant receptor agonist call” value was “inactive”.

For `CCCCCC1C(=O)CCC1CC(=O)OC` (configuration not stated), the “odorant receptor agonist call” value is “inactive”.

For the compound `CC(=O)OCCC(C)C`, the “odorant receptor agonist call” value was “active”.

Take `CCCCCCC(=O)CC`: the “odorant receptor agonist call” value is “active”.

With `Cc1occc(=O)c1O`, the “odorant receptor agonist call” value is “inactive”.

Regarding `CCCCC(CC)CO` (configuration not stated), the “odorant receptor agonist call” value is “inactive”.

Regarding `OCc1ccccc1`, the “odorant receptor agonist call” value is “active”.

On to `CCCCCCCCCO`, for which the “odorant receptor agonist call” value was “active”.

Take `COc1nccnc1CC(C)C`: the “odorant receptor agonist call” value is “active”.

Consider `Cc1cnccn1`, for which the “odorant receptor agonist call” value was “inactive”.

With `CCCCCC(=O)CC`, the “odorant receptor agonist call” value is “active”.

For `CCCCCC(=O)OCC`, the “odorant receptor agonist call” value was “active”.

In the case of `CCCCCCCCCCCC=O`, the “odorant receptor agonist call” value is “inactive”.

Take `CCCCCCCCC(=O)OC`: the “odorant receptor agonist call” value is “inactive”.

Regarding `c1ccc2scnc2c1`, the “odorant receptor agonist call” value is “active”.

For `CCCCCCC(=O)OCC`, the “odorant receptor agonist call” value was “active”.

On to `CCCC(=O)OCC`, for which the “odorant receptor agonist call” value is “active”.

Turning to `CCCCCCCC(=O)[O-].[H+]`, the “odorant receptor agonist call” value is “active”.

For `CC12CCC(CC1=O)C2(C)C` (configuration not stated), the “odorant receptor agonist call” value is “inactive”.

On to `CCCCCCCC(=O)OC`, for which the “odorant receptor agonist call” value is “inactive”.

On to `CCCCCCC(=O)[O-].[H+]`, for which the “odorant receptor agonist call” value was “active”.
